Results: ChEMBL document CHEMBL2346519, “Substituted indolin-2-ones as p90 ribosomal S6 protein kinase 2 (RSK2) inhibitors: Molecular docking simulation and structure-activity relationship analysis” (Bioorg Med Chem, 2013)

Experiments:
[1] = target: Tyrosine-protein kinase Lyn (Homo sapiens) (UniProt P07948); assay: Inhibition of LYNA (unknown origin) at 3 uM after 10 mins by mobility shift assay relative to control
[2] = target: Glycogen synthase kinase-3 beta (Homo sapiens) (UniProt P49841); conditions: 3 uM
[3] = target: Tyrosine-protein kinase Lck (Homo sapiens) (UniProt P06239); conditions: 3 uM
[4] = target: Mitogen-activated protein kinase 3 (Homo sapiens) (UniProt P27361); conditions: 3 uM
[5] = target: T1, RAC-alpha serine/threonine-protein kinase (Homo sapiens, UniProt P31749); assay: Inhibition of AKT1 (unknown origin) at 3 uM after 10 mins by mobility shift assay relative to control
[6] = target: T2, Mitogen-activated protein kinase 14 (Homo sapiens, UniProt Q16539); conditions: 3 uM
[7] = target: Protein kinase C alpha type (Homo sapiens) (UniProt P17252); assay: Inhibition of PKC alpha (unknown origin) using PIP2 as substrate at 3 uM after 1 hr by Kinase-Glo assay relative to control
[8] = target: Proto-oncogene tyrosine-protein kinase Src (Homo sapiens) (UniProt P12931); assay: Inhibition of SRC (unknown origin) at 3 uM after 10 mins by mobility shift assay relative to control
[9] = target: Fibroblast growth factor receptor 1 (Homo sapiens) (UniProt P11362); conditions: 3 uM
[10] = target: T2, Mitogen-activated protein kinase 14; assay: Inhibition of p38alpha (unknown origin) after 10 mins by mobility shift assay
[11] = target: Serine/threonine-protein kinase pim-1 (Homo sapiens) (UniProt P11309); assay: Inhibition of PIM1 (unknown origin) at 10 uM after 10 mins by mobility shift assay relative to control
[12] = target: Ribosomal protein S6 kinase beta-1 (Homo sapiens) (UniProt P23443); assay: Inhibition of p70S6K (unknown origin) at 10 uM after 10 mins by mobility shift assay relative to control
[13] = target: Fibroblast growth factor receptor 1 (Homo sapiens) (UniProt P11362); conditions: 10 uM
[14] = target: Mitogen-activated protein kinase 3 (Homo sapiens) (UniProt P27361); assay: Inhibition of ERK1 (unknown origin) at 10 uM after 10 mins by mobility shift assay relative to control
[15] = target: Tyrosine-protein kinase ABL1 (Homo sapiens) (UniProt P00519); assay: Inhibition of ABL (unknown origin) at 3 uM after 10 mins by mobility shift assay relative to control
[16] = target: 3-phosphoinositide-dependent protein kinase 1 (Homo sapiens) (UniProt O15530); assay: Inhibition of PDK1 (unknown origin) at 3 uM after 10 mins by mobility shift assay relative to control
[17] = target: Hepatocyte growth factor receptor (Homo sapiens) (UniProt P08581); assay: Inhibition of c-MET (unknown origin) at 10 uM after 10 mins by mobility shift assay relative to control
[18] = target: Ribosomal protein S6 kinase alpha-5 (Homo sapiens) (UniProt O75582); conditions: 3 uM
[19] = target: Fibroblast growth factor receptor 3 (Homo sapiens) (UniProt P22607); conditions: 3 uM
[20] = target: T3, Ribosomal protein S6 kinase alpha-3 (Homo sapiens, UniProt P51812); assay: Inhibition of RSK2 (unknown origin) using AKRRRLSSLRA as substrate after 60 mins by fluorescence assay
[21] = test system: PC-3; assay: Cytotoxicity against human PC3 cells assessed as growth inhibition after 48 hrs by MTT assay; assay type: functional, cell-based; conditions: PC-3, 48 h
Procedure, shortened: (§1)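 MCF-7 cells grown in DMEM plus 10% FBS and PC 3 cells in F-12K, both seeded at 5 × 10^3 per well. Cells were exposed to compounds at various concentrations for 48 h. MTT was then added for 4 h at 37 °C in 5% CO2, formazan was dissolved in DMSO, and absorbance was read at 570 nm. IC50 was taken from inhibition curves of three independent experiments and measured only where inhibition at 100 µM exceeded 50%.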

[22] = target: T3, Ribosomal protein S6 kinase alpha-3; conditions: 3 uM
[23] = target: Proto-oncogene tyrosine-protein kinase Src (Homo sapiens) (UniProt P12931); conditions: 10 uM
[24] = target: Tyrosine-protein kinase Lck (Homo sapiens) (UniProt P06239); conditions: 10 uM
[25] = target: Protein kinase C alpha type (Homo sapiens) (UniProt P17252); assay: Inhibition of PKC alpha (unknown origin) using PIP2 as substrate at 10 uM after 1 hr by Kinase-Glo assay relative to control
[26] = target: Aurora kinase B (Homo sapiens) (UniProt Q96GD4); assay: Inhibition of Aurora B (unknown origin) at 3 uM after 10 mins by mobility shift assay relative to control
[27] = target: T3, Ribosomal protein S6 kinase alpha-3; assay: Inhibition of RSK2 (unknown origin) using AKRRRLSSLRA as substrate at 10 uM after 60 mins by fluorescence assay relative to control
[28] = target: Vascular endothelial growth factor receptor 2 (Homo sapiens) (UniProt P35968); conditions: 10 uM
[29] = target: Fibroblast growth factor receptor 3 (Homo sapiens) (UniProt P22607); conditions: 10 uM
[30] = target: T1, RAC-alpha serine/threonine-protein kinase; assay: Inhibition of AKT1 (unknown origin) at 10 uM after 10 mins by mobility shift assay relative to control
[31] = target: Ribosomal protein S6 kinase beta-1 (Homo sapiens) (UniProt P23443); conditions: 3 uM
[32] = target: 3-phosphoinositide-dependent protein kinase 1 (Homo sapiens) (UniProt O15530); assay: Inhibition of PDK1 (unknown origin) at 10 uM after 10 mins by mobility shift assay relative to control
[33] = target: Platelet-derived growth factor receptor alpha (Homo sapiens) (UniProt P16234); assay: Inhibition of PDGFRalpha (unknown origin) at 10 uM after 10 mins by mobility shift assay relative to control
[34] = test system: MCF7; assay: Cytotoxicity against human MCF7 cells assessed as growth inhibition after 48 hrs by MTT assay; assay type: functional, cell-based; conditions: MCF7, 48 h; procedure, shortened: as §1
[35] = target: Glycogen synthase kinase-3 beta (Homo sapiens) (UniProt P49841); conditions: 10 uM
[36] = target: Hepatocyte growth factor receptor (Homo sapiens) (UniProt P08581); assay: Inhibition of c-MET (unknown origin) at 3 uM after 10 mins by mobility shift assay relative to control
[37] = target: Tyrosine-protein kinase Lyn (Homo sapiens) (UniProt P07948); assay: Inhibition of LYN-A (unknown origin) at 10 uM after 10 mins by mobility shift assay relative to control
[38] = target: Mast/stem cell growth factor receptor Kit (Homo sapiens) (UniProt P10721); assay: Inhibition of cKit (unknown origin) at 10 uM after 10 mins by mobility shift assay relative to control
[39] = target: T2, Mitogen-activated protein kinase 14; conditions: 10 uM
[40] = target: Mitogen-activated protein kinase 9 (Homo sapiens) (UniProt P45984); assay: Inhibition of JNK2 (unknown origin) at 10 uM after 10 mins by mobility shift assay relative to control
[41] = target: T1, RAC-alpha serine/threonine-protein kinase; assay: Inhibition of AKT1 (unknown origin) after 10 mins by mobility shift assay
[42] = target: Platelet-derived growth factor receptor alpha (Homo sapiens) (UniProt P16234); assay: Inhibition of PDGFRalpha (unknown origin) at 3 uM after 10 mins by mobility shift assay relative to control
[43] = target: Mast/stem cell growth factor receptor Kit (Homo sapiens) (UniProt P10721); conditions: 3 uM
[44] = target: Vascular endothelial growth factor receptor 2 (Homo sapiens) (UniProt P35968); assay: Inhibition of KDR (unknown origin) at 3 uM after 10 mins by mobility shift assay relative to control
[45] = target: Tyrosine-protein kinase ABL1 (Homo sapiens) (UniProt P00519); assay: Inhibition of ABL (unknown origin) at 10 uM after 10 mins by mobility shift assay relative to control
[46] = target: Serine/threonine-protein kinase pim-1 (Homo sapiens) (UniProt P11309); assay: Inhibition of PIM1 (unknown origin) at 3 uM after 10 mins by mobility shift assay relative to control
[47] = target: Aurora kinase B (Homo sapiens) (UniProt Q96GD4); assay: Inhibition of Aurora B (unknown origin) at 10 uM after 10 mins by mobility shift assay relative to control
[48] = target: Ribosomal protein S6 kinase alpha-5 (Homo sapiens) (UniProt O75582); assay: Inhibition of MSK1 (unknown origin) at 10 uM after 10 mins by mobility shift assay relative to control
[49] = target: Mitogen-activated protein kinase 9 (Homo sapiens) (UniProt P45984); assay: Inhibition of JNK2 (unknown origin) at 3 uM after 10 mins by mobility shift assay relative to control

T2 sequence (Q16539 whole entry): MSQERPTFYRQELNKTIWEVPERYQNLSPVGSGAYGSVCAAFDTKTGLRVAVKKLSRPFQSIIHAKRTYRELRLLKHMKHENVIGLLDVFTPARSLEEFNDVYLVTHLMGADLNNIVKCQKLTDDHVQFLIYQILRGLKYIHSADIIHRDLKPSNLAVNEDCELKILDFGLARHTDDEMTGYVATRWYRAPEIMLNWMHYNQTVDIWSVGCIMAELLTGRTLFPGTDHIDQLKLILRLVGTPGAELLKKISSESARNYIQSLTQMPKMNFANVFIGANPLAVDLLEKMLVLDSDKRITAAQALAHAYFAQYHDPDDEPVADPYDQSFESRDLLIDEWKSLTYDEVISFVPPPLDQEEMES
T1 sequence (P31749 whole entry): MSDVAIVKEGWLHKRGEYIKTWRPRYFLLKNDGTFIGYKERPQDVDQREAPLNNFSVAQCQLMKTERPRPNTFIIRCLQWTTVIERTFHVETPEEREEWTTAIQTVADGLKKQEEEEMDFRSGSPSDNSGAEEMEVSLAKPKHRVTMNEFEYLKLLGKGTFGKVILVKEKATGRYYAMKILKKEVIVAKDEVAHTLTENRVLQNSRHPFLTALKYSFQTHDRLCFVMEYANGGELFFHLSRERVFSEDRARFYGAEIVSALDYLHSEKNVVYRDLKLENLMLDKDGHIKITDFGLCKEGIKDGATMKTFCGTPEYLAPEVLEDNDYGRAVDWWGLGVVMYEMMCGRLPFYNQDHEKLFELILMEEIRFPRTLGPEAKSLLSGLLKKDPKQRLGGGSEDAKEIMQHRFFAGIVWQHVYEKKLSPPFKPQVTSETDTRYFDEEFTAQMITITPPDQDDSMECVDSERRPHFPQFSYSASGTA
T3 sequence (P51812 whole entry): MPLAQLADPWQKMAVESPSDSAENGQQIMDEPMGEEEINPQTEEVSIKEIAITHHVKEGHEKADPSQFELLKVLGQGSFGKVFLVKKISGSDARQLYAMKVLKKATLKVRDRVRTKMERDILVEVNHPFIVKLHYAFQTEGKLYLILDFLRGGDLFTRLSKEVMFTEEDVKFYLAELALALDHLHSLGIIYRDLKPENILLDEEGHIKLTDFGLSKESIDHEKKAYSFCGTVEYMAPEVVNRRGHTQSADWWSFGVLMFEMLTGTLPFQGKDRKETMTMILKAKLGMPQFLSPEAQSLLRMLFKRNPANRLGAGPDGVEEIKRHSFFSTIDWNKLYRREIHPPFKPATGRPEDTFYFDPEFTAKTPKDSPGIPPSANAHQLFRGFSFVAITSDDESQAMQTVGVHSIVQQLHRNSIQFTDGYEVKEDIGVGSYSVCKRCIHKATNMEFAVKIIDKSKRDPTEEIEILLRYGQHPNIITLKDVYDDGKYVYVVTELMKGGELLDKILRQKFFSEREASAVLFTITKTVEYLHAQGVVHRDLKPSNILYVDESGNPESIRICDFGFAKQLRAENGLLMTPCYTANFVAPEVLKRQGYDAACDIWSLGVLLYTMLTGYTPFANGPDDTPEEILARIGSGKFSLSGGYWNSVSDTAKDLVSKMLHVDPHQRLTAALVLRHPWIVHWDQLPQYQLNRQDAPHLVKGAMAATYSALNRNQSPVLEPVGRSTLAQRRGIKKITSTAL
Mitogen-activated protein kinase 3 (Homo sapiens), sequence (P27361 whole entry): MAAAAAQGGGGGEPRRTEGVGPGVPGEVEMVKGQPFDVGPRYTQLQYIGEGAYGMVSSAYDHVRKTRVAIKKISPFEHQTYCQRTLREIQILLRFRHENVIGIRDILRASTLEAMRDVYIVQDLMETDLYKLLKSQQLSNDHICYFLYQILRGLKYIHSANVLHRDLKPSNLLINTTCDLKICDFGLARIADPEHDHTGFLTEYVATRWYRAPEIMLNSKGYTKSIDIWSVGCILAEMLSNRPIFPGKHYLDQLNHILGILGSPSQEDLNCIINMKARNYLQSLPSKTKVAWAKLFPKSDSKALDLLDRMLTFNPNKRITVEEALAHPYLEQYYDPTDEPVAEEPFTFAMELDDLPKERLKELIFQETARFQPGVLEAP
3-phosphoinositide-dependent protein kinase 1 (Homo sapiens), sequence (O15530 whole entry, looked up): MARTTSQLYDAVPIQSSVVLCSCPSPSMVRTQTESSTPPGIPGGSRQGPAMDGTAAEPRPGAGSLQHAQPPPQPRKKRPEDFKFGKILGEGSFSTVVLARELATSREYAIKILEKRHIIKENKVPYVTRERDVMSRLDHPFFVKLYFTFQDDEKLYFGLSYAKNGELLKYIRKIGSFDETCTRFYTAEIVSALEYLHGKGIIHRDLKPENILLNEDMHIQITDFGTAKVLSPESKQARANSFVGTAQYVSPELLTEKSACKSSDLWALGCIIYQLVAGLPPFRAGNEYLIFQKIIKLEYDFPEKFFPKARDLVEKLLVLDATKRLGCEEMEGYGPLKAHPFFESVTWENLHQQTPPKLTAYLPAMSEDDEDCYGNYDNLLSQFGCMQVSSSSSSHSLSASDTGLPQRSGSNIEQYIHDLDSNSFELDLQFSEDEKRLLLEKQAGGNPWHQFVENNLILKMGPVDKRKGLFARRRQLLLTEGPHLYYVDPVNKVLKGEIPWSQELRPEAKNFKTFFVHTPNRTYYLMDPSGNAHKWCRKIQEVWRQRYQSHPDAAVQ
Fibroblast growth factor receptor 3 (Homo sapiens), sequence (P22607 23-806 limits assumed): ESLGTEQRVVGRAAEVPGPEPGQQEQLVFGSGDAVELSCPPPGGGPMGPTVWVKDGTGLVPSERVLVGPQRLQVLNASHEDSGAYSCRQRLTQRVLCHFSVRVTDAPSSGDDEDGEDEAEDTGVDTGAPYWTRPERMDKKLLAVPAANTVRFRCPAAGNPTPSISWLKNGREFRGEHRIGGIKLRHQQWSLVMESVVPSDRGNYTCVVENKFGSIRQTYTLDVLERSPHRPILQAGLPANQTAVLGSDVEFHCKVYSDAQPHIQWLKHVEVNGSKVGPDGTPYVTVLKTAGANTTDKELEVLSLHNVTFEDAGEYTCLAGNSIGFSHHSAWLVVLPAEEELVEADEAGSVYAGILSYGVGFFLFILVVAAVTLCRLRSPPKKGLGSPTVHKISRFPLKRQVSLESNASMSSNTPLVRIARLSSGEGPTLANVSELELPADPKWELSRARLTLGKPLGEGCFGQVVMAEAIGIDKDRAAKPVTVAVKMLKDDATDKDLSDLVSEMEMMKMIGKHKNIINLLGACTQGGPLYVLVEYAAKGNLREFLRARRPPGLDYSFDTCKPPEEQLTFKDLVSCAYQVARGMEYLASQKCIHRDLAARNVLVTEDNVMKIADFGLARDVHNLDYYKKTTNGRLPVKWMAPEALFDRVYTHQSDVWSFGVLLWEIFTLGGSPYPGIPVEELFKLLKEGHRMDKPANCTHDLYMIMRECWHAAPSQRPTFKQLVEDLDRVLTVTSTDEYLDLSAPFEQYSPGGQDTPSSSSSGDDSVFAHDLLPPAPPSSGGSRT
Tyrosine-protein kinase Lyn (Homo sapiens), sequence (P07948 2-512 limits assumed): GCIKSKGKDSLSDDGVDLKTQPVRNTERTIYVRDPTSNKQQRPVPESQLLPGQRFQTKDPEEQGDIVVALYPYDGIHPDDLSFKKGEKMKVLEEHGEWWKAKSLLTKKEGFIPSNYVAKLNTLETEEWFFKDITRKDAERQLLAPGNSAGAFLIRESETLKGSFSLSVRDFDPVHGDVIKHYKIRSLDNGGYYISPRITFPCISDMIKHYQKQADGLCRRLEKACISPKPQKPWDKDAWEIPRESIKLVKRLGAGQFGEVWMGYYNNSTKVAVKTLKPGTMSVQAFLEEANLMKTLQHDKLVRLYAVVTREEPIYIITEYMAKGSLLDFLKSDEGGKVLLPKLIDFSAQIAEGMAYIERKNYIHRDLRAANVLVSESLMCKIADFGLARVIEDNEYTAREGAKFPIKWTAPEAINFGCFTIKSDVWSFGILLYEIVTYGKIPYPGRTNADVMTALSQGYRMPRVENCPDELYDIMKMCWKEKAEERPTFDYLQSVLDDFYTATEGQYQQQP
Platelet-derived growth factor receptor alpha (Homo sapiens), sequence (P16234 whole entry): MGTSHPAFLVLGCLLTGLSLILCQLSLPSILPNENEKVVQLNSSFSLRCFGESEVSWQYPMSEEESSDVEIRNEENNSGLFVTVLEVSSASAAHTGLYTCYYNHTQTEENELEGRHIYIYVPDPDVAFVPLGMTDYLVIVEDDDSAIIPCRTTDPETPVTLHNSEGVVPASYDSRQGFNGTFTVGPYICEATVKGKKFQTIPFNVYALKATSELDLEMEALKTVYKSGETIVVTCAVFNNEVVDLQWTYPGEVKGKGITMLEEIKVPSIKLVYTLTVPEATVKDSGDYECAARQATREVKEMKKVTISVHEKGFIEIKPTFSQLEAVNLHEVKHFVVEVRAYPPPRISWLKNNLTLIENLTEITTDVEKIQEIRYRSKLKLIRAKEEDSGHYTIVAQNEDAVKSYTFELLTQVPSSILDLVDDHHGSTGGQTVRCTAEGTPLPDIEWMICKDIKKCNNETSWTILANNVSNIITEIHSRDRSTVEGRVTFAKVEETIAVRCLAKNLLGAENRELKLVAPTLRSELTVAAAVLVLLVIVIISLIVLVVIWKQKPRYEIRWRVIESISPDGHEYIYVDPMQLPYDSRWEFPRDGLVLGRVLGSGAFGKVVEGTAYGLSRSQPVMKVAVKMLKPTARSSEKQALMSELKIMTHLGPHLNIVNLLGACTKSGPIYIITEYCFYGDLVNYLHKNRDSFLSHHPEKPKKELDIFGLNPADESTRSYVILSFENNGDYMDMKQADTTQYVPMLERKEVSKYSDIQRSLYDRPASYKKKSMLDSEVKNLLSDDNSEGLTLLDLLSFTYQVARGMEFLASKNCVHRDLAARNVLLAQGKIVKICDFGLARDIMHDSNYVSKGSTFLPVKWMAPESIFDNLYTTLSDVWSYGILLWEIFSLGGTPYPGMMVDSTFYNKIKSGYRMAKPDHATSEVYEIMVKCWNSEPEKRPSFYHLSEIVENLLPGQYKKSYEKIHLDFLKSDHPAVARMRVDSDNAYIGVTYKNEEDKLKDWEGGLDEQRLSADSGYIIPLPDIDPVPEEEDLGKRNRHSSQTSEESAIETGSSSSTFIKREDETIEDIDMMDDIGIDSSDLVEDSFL

`O=C1Nc2ccccc2/C1=C/c1c[nH]nc1-c1ccccc1[N+](=O)[O-]` showed an inhibition [1] of 25%, an inhibition [2] of 37% and an inhibition [3] of 31%. For the same compound, the inhibition [4] was 31%, the inhibition [5] was 7.8% and the inhibition [6] was 19%. For the same compound, the inhibition [7] was 4.4%, the inhibition [8] was 30% and the inhibition [9] was 44%. For the same compound, the IC50 [10] was 0.011 µM, the inhibition [11] was 4.7% and the inhibition [12] was 71%. It also gave an inhibition [13] of 65%, an inhibition [14] of 57% and an inhibition [15] of 43%. For the same compound, the inhibition [16] was 6.7%, the inhibition [17] was 16% and the inhibition [18] was 31%. It also gave an inhibition [19] of 44%, an IC50 [20] of 0.5 µM and an IC50 [21] of 9.32 µM. It also gave an inhibition [22] of 61%, an inhibition [23] of 55% and an inhibition [24] of 55%. The inhibition [25] was 13%, the inhibition [26] was 25% and the inhibition [27] was 93.4%. For the same compound, the inhibition [28] was 65%, the inhibition [29] was 65% and the inhibition [30] was 8.3%. For the same compound, the inhibition [31] was 44%, the inhibition [32] was 6.2% and the inhibition [33] was 38%. For the same compound, the IC50 [34] was 14.8 µM, the inhibition [35] was 40% and the inhibition [36] was 12%. It also gave an inhibition [37] of 49%, an inhibition [38] of 64% and an inhibition [39] of 27%. The inhibition [40] was 71%, the IC50 [41] was 0.011 µM and the inhibition [42] was 20%. For the same compound, the inhibition [43] was 55%, the inhibition [44] was 39% and the inhibition [45] was 67%. The inhibition [46] was 4.2%, the inhibition [47] was 34% and the inhibition [48] was 33%. For the same compound, the inhibition [49] was 36%.
